Assay results from different studies.
Each line is one published result; the experiments were not run side by side.
Target: Myosin light chain kinase 2, skeletal/cardiac muscle (MYLK2, Homo sapiens, UniProt Q9H1R3)

Compound | effect on | technique | concentration | remaining binding
O=C(c1ccc(Nc2ncc(Cl)c(-c3ccc(Cl)s3)n2)cc1)N1CCC(N2CCCC2)CC1 | binding | competition with immobilised ligand | 1 µM | 2.4%
CCN1CCN(Cc2ccc(C(=O)Nc3ccc(C)c(Oc4ccc5c(c4)CC(=O)N5)c3)cc2C(F)(F)F)CC1 | binding | competition with immobilised ligand | 1 µM | 100%
C[C@H]1CCN(c2nccc(-c3cnn4ncccc34)n2)C1 | binding | – | 1 µM | 79%
O=C(NCCCN1CCOCC1)c1ccc(Nc2nccc(-c3cc4ccccc4s3)n2)cc1 | binding | competition with immobilised ligand | 1 µM | 9.1%
CN(c1nccc(-c2cnn3ncccc23)n1)C1CC1 | binding | – | 1 µM | 100%
COc1cnc(Nc2cccc(S(N)(=O)=O)c2)nc1N1CCN(c2ccccc2)CC1 | binding | competition with immobilised ligand | 1 µM | 100%
CN(C)c1nccc(-c2cnn3ncccc23)n1 | binding | – | 1 µM | 100%
CS(=O)(=O)c1cc(C2(NC(=O)c3cncc4c3cnn4-c3ccc(F)cc3)CC2)ccn1 | cell-free assay | competition with immobilised ligand | 1 µM | 100%
O=C(NCCCN1CCOCC1)c1ccc(Nc2ncc(Cl)c(-c3ccc(Cl)s3)n2)cc1 | binding | competition with immobilised ligand | 1 µM | 12%
c1cncc(-c2cccc(Nc3nccc(NC4CCCCC4)n3)c2)c1 | binding | competition with immobilised ligand | 10 µM | 70%
CNCc1ccccc1-c1csc([C@H](C)Nc2nc(C)nc3cc(OC)c(OC)cc23)c1 | cell-free assay | competition with immobilised ligand | 1 µM | 100%
Nc1ncc2c(n1)-c1c([nH]c3ccc(C#CC4CC4)cc13)CCCC2 | binding | competition with immobilised ligand | 1 µM | 100%
CCOC(=O)c1cc2cc(-c3cc(C(=O)NCc4ccc(C(=O)O)cc4)nn3C)ccc2[nH]1 | cell-free assay | competition with immobilised ligand | 0.1 µM | 89%
O=C(NCC1CCOCC1)c1n[nH]cc1NC(=O)c1c(F)cccc1F | binding | competition with immobilised ligand | 1 µM | 100%
Cc1cnn2ncc(-c3ccnc(N(C)C)n3)c2c1 | binding | – | 1 µM | 100%
O=C(N1CCS(=O)(=O)CC1)N1C[C@H](c2ccc(OC(F)(F)F)cc2)C[C@H](c2nc(C3CC3)no2)C1 | cell-free assay | competition with immobilised ligand | 1 µM | 100%
N[C@H]1CCN(c2nccc(-c3cnn4ncccc34)n2)C1 | binding | – | 1 µM | 92%
CN(C)CC#Cc1ccc(OCCCc2sc(N3CCc4cccc(C(=O)Nc5nc6ccccc6s5)c4C3)nc2C(=O)O)c(F)c1 | cell-free assay | competition with immobilised ligand | 1 µM | 100%
C=CC(=O)N1CCC(C(=O)NCC(=O)N2CCN(c3nc(-c4cnc(N)nc4C(F)F)nc(N4CCOCC4)n3)CC2)CC1 | binding | competition with immobilised ligand | 1 µM | 97%
CN(C)c1ncc(F)c(-c2cnn3ncccc23)n1 | binding | – | 1 µM | 100%
Cc1nc(C2CCN(C(=O)c3ccc(OC(F)(F)F)cc3N)CC2)c2ncc(N3CCN(C)CC3)cc2n1 | cell-free assay | competition with immobilised ligand | 1 µM | 87%
